# Source: PubChem BioAssay (several laboratories)
# Only some compounds are listed: those with a hit (about 3.1% of all), similar ones and a draw of the others.
# NadD block: inhibitors of S. aureus NadD, primary screen, biochemical, colorimetric, uHTS; purified NadD enzyme, colorimetric absorbance read-out; AID 602399, 2012; Nicotinate-nucleotide adenylyltransferase NadD (Staphylococcus aureus N315); 360,000 compounds, 0.78% hits; inhibition, % at 20 µM; in the data active = inhibition above about 26%
# PP1 counter: PP1-alpha phosphatase inhibitors, primary screen, counter-screen for PP5 inhibitor project, biochemical, fluorescence, OMFP substrate, single point; AID 2235, 2010; Serine/threonine-protein phosphatase PP1-alpha catalytic subunit (Homo sapiens), P62136; purified PP1alpha; 320,000 compounds, 0.9% hits; inhibition, % at 6.7 µM;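 active = inhibition above the mean inhibition of all tested compounds plus 3 SD, computed separately for each screening campaign, cut at about 15% in these data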
# Target sequence (P62136 whole entry, looked up): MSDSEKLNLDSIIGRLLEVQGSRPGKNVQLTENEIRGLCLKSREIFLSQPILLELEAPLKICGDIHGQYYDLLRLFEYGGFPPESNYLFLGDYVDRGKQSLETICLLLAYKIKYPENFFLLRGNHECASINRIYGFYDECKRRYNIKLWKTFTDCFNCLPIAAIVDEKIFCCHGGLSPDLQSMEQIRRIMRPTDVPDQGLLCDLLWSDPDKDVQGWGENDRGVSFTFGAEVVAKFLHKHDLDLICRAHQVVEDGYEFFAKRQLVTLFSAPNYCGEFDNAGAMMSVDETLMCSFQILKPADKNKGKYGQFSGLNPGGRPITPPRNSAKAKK
# HCV core dimer: inhibitors of HCV core protein dimerization, primary screen, biochemical, TR-FRET, high-throughput; inhibition, % at 5 µM; 300,000 compounds, 0.33% hits; TR-FRET GST/Flag-core106 dimerization, 1536-well;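 active = inhibition above the mean of all tested compounds plus 3 SD, set per screening campaign, cut at about 45% in these data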
#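 Assay system: tagged HCV core106 pair (GST and Flag); medium: KF-containing HEPES buffer, pH 7.45, DTT, CHAPS, BSA; also added: Eu donor and XL665 acceptor anti-tag antibodies; dosing: 5 µM single dose; timing: compound-protein-antibody incubation 4 h at 22.5 °C; signal: TR-FRET 671 and 617 nm emission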
# Fh CTSL1 inh: Fasciola hepatica cathepsin L1 inhibitors, primary screen, counter-screen for PFM18AAP inhibitor project, biochemical, QFRET, fluorogenic peptide substrate | recombinant F. hepatica cathepsin L1, Z-Leu-Arg-MCA fluorescence | inhibition, % at 5.96 µM | 300,000 compounds, 0.49% hits;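 active = inhibition above the mean of all tested compounds plus 3 SD, set per screening campaign, cut at about 17% in these data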;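 also: 0% = plate median of test compound wells and 100% = 1 µM Z-Phe-Ala-diazomethylketone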
# PP5 primary: PP5 phosphatase inhibitors, primary screen, biochemical, fluorescence | purified PP5c, OMFP substrate fluorescence | 320,000 compounds, 0.18% hits | inhibition, % at 6.7 µM;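 active = inhibition above the campaign's mean inhibition across all tested compounds plus 3 SD, cut at about 9.5% in these data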;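 also: 0% = DMSO only and 100% = 100 µM cantharidin control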
# Myeloid diff 2: induction of myeloid progenitor differentiation, primary screen, cell-based, flow cytometry, MLPCN library. calls only at 10 µM. ER-HoxA9 myeloid progenitors, lysozyme-GFP differentiation. 360,000 compounds, 1% hits. AID 624256, 2012;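 active = normalized GFP-positive differentiation at or above the plate's own cutoff, the solvent-only control mean plus 3 SD; inconclusive = no clear call, values can overlap the other calls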;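 also: cells exposed to compound for four days before flow analysis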
# PP1 inh confirm: PP1 phosphatase inhibitors, confirmation, biochemical, fluorescence, OMFP substrate, triplicate. shares compounds with PP1 counter. 1,900 compounds, 52% hits. inhibition, % at 6.7 µM. purified PP1alpha. AID 2358, 2010;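 active = mean PP1 inhibition above a set limit taken from the earlier primary screen, cut at about 15% in these data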
# PP5 counter: PP5 phosphatase inhibition by PP1 hits, confirmation, counter-screen for PP1 inhibitor project, biochemical, fluorescence, triplicate. shares compounds with PP1 counter. purified PP5c, OMFP fluorescence. inhibition, % at 6.7 µM. 1,900 compounds, 4% hits. AID 2360, 2010;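 active = mean PP5 inhibition over triplicate wells above about 9.5% taken from the earlier PP1 screen, limit read from the data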
# The depositor's hits bear a star; i = inactive; u = inconclusive; x = no result given; + = active, no number.
SMILES,NadD block,PP1 counter,HCV core dimer,Fh CTSL1 inh,PP5 primary,Myeloid diff 2,PP1 inh confirm,PP5 counter
C(=N\Nc1nc2ccccc2[nH]1)/c1ccccn1,1,x,x,x,x,i,x,x
CCc1nnc(NC(=O)c2ccc(S(=O)(=O)N(CC(C)C)CC(C)C)cc2)o1,9,25*,-2,2,1,i,30*,-2
Cc1ccc(C(=O)Nc2nc(-c3ccccn3)cs2)o1,7,23*,14,2,0,i,13,-2
CC1CC2OC2CC1COC(=O)C1CC2OC2CC1C (stereo not given),-1,x,x,x,x,i,x,x
O=C(N/N=C/c1ccc(O)cc1O)C(=O)N/N=C/c1ccc(O)cc1O,11,53*,-8,8,-3,i,30*,-7
O=C(COc1cccnc1[N+](=O)[O-])NCc1ccccc1,-4,-9,6,-2,2,i,x,x
CC(=O)C1=C(O)C(=O)N(c2cc(C(C)(C)C)on2)C1c1ccc(Br)cc1 (stereo not given),18,20*,5,5,1,i,22*,-1
CCOC(=O)c1[nH]c2ccccc2c1CCCN1C(=O)c2ccccc2C1=O,-10,32*,3,2,4,i,25*,1
Cc1sc2nc(CN3CCCC3)nc(N3CCN(S(=O)(=O)c4cccs4)CC3)c2c1C,19,27*,13,11,1,i,13,0
CCOC(=O)[C@@H]1[C@H]2COc3ccccc3[C@H]2N2C(=O)N(c3ccccc3)C(=O)[C@]12C,-4,2,-3,-4,3,i,x,x
CN(C)CC[n+]1ccc(C(=O)c2ccccc2)cc1,-3,-3,0,3,0,i,x,x
Cn1nnnc1Sc1ncnc2scc(-c3ccc(Br)cc3)c12,0,x,x,x,x,u,x,x
CCN1CCN(Cc2ccc(NC(=O)c3cc(NC(=O)c4nccnc4N)cc(OC)c3)cc2C(F)(F)F)CC1,-2,-4,-10,0,4,x,x,x
COc1cc(C2NC(=O)CCC2[N+](=O)[O-])c(OC)cc1Br (stereo not given),0,-3,-7,1,3,i,x,x
CC(C)Nc1ccc(C(CC(N)=O)NC(=O)Cc2ccc(Br)cc2)cc1[N+](=O)[O-] (stereo not given),-5,1,-10,-9,-5,i,x,x
COc1ccc(-c2cc(NC(C)=O)c3ncc(-c4cccc(C(F)(F)F)c4)n3c2)c(OC)c1,4,x,x,x,x,i,x,x
O=C(Nc1ccccc1C(=O)O)c1cccc(NC(=O)c2ccccc2Br)c1,-7,2,13,-3,-2,i,x,x
CCN1CCN(c2ccc(S(=O)(=O)N3CCCCC3)cc2NC(=O)c2ccccc2)CC1,-2,0,-2,1,2,i,x,x
NS(=O)(=O)c1ccc(CCNC(=O)C(=O)NCC2OCCN2S(=O)(=O)c2ccc(Cl)cc2)cc1 (stereo not given),-1,-3,13,1,-1,i,x,x
Cc1nnsc1S(=O)(=O)c1ccccc1,1,-2,1,0,2,i,x,x
O=C(O)C1C2CCC(O2)C1C(=O)Nc1ccc(Br)cc1F (stereo not given),-3,58*,-3,0,66*,i,14,21*
COc1cccc(OCc2ccc(Cn3nc(NC(=O)NCCc4ccc(OC)c(OC)c4)c4ccccc43)cc2)c1,-4,x,x,x,x,i,x,x
CCOc1cccc(/C=N/Nc2ccc(S(=O)(=O)N(CC)CC)cn2)c1O,-1,31*,8,3,-1,u,33*,-2
CCCN(C(=O)CSCc1c(C)noc1C)c1c(N)n(Cc2ccccc2)c(=O)[nH]c1=O,4,-5,0,-11,0,i,x,x
Cc1cc(C)nc(SCC(=O)c2ccc(F)c(C)c2)n1,-5,43*,6,0,0,i,-3,-4
SMILES,NadD block,PP1 counter,HCV core dimer,Fh CTSL1 inh,PP5 primary,Myeloid diff 2,PP1 inh confirm,PP5 counter
Nc1cc2cccnc2cc1Cl,0,x,x,x,x,i,x,x
Cc1ccccc1Cn1c(=O)n(-c2ccccc2)c(=O)c2ccc(C(=O)NCc3ccco3)cc21,6,-1,1,-2,-1,i,x,x
O=C(N/N=C/c1ccc(-c2ccc(S(=O)(=O)Nc3ncccn3)cc2)o1)c1cc2ccccc2cc1O,81*,21*,-37,2,3,i,16*,-1
CCCCC(=O)NC(c1cccs1)c1cc(Cl)c2cccnc2c1O (stereo not given),19,20*,12,-2,-1,u,24*,-4
Cc1ccc(C)c(S(=O)(=O)N2CCN(c3nc(-c4cccnc4)nc4ccccc34)CC2)c1,14,19*,x,x,2,i,18*,1
O=C(O)C1=NN(c2ccccc2)C(=O)C1,-3,29*,-2,-4,-3,i,-3,-4
COc1ccc(C(=O)CSc2nc(N)nc(SC)c2C#N)cc1,9,27*,27,-3,2,i,28*,0
COc1ccccc1-c1cc(-c2ccccc2)nc(SC(C(N)=O)c2ccccc2)c1C#N (stereo not given),36*,19*,10,0,2,i,27*,-6
CCCCOc1ccc(C2C(C(=O)c3ccc(C)o3)=C(O)C(=O)N2CC2CCCO2)cc1 (stereo not given),21,20*,7,1,0,i,27*,-2
O=C(NCc1ccncc1)C(=O)N/N=C/c1ccc(OCc2ccccc2)cc1,-3,38*,5,1,0,i,32*,5
CCCCC[C@@H]1[C@@H]2C(=C(OCC)C[C@@H]3C(=O)N(c4ccccc4)C(=O)[C@H]23)[C@H](c2ccccc2)N1S(=O)(=O)c1ccc(C)cc1,1,x,x,x,x,i,x,x
